{"source": "paper PMC3288537", "about": "(ACS Chemical Biology, 2011)", "key": {"PTP1B": {"target": "T1, PTP1B (Homo sapiens, UniProt P18031)", "T1 sequence (P18031 1-435)": "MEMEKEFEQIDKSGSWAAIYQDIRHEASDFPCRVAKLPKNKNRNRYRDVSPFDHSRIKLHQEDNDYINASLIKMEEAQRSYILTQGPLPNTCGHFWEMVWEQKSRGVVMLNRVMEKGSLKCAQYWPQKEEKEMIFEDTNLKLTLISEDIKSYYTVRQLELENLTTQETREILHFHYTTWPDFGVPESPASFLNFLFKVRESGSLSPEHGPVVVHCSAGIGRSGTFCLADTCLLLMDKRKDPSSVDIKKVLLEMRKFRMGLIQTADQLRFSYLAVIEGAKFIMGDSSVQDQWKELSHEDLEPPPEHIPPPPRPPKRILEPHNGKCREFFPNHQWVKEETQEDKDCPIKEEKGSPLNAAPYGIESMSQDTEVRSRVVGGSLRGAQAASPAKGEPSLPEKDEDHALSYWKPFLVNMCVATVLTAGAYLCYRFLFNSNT", "test": "Dose-response OMFP phosphatase assay, PTP1B", "assay_type": "biochemical", "details": "read-out: IC50 PTP1B; OMFP substrate"}, "[1]": {"tested_on": "ERK1/2 and p38 phosphorylation in Jurkat TAg T cells", "test": "Immunoblot of pERK1/2, pp38 and pMEK in TCR-stimulated Jurkat TAg T cells", "assay_type": "cell-based, human", "procedure,_shortened": "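Jurkat TAg T cells preincubated with test compound or DMSO (0.2% in time course) for 45 min at 37°C, then stimulated with OKT3 at 500 ng mL-1 for 5 min. Cells lysed at once, or washed and held in fresh RPMI 1640 for set times. Immunoblotted for phospho-ERK1/2, p38 and MEK; bands normalised to total protein (time course also to GAPDH). Mean ± SEM; Student's t-test; 3–4 independent experiments.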"}, "MKP-3": {"target": "T2, MKP-3 (Homo sapiens, UniProt Q16828)", "T2 sequence (Q16828 1-381)": "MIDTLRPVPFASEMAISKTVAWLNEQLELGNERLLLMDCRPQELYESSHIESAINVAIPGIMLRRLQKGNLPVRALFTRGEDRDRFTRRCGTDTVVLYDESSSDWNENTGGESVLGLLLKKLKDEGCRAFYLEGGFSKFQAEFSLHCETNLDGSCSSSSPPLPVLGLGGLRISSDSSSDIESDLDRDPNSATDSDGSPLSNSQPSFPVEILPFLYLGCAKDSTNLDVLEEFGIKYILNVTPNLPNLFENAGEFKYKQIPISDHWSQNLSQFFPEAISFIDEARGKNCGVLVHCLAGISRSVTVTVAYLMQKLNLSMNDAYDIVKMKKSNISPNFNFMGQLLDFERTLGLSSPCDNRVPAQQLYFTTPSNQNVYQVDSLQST", "test": "Dose-response OMFP phosphatase assay, MKP-3", "assay_type": "biochemical", "details": "read-out: IC50 MKP-3; OMFP substrate"}, "CD45": {"target": "T3, CD45 (Homo sapiens, UniProt P08575)", "T3 sequence (P08575 26-1306)": "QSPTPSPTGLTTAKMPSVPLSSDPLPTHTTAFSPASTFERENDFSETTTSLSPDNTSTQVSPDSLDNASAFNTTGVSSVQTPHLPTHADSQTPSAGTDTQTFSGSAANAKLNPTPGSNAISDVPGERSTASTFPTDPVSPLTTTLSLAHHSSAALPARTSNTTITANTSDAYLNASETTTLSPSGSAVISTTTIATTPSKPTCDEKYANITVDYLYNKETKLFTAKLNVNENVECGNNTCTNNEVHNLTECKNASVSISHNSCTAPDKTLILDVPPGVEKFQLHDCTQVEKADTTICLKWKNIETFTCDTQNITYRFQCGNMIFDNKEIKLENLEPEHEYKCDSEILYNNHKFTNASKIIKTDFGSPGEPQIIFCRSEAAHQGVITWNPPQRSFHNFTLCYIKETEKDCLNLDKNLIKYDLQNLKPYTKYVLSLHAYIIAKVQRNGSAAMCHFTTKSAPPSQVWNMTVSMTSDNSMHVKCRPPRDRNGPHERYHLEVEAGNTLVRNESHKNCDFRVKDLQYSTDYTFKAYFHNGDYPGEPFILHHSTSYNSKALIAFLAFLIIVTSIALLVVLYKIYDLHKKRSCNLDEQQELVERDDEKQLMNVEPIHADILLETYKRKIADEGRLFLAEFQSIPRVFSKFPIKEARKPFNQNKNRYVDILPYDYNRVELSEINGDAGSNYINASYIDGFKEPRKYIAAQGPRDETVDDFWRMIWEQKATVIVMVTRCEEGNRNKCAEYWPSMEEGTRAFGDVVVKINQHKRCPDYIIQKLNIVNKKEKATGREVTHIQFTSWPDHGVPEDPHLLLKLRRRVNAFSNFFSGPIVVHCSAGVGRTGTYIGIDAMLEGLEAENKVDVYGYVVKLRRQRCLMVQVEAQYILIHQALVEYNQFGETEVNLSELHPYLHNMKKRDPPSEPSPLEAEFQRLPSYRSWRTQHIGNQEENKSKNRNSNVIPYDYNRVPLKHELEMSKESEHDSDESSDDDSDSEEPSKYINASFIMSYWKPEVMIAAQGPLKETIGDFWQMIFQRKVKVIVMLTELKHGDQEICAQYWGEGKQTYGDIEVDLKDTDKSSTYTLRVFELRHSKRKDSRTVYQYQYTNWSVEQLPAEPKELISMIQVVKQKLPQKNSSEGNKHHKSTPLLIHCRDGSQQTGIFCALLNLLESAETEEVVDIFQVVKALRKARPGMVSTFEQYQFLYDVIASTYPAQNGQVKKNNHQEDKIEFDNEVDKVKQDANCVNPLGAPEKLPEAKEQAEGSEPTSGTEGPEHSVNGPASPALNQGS", "test": "Dose-response OMFP phosphatase assay, CD45", "assay_type": "biochemical", "details": "read-out: IC50 CD45; OMFP substrate", "procedure,_shortened": "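Ten-point 2-fold dilution series of test compound prepared in DMSO. Fluorescence (ex 485/em 528 nm) read in kinetic mode over 10 min; progress-curve slopes taken as activity. IC50 by nonlinear regression (sigmoidal, variable slope).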"}, "[2]": {"details": "4 μM preincubation, before TCR stimulation, stimulated DMSO = 100%"}, "[3]": {"details": "4 μM, OKT3 stimulation, DMSO = 100%"}, "[4]": {"details": "4 μM, up to 2 h after TCR stimulation"}, "[5]": {"details": "40 μM, 45 min preincubation, OKT3 5 min, vs DMSO"}}, "data": [{"smiles": "O=C(O)c1ccccc1-c1ccc(/C=c2\\sc3nc4cc(Br)cnc4n3c2=O)o1", "note": "[Compound 1]", "values": [{"measurement": "IC50", "setting": "PTP1B", "result": 1.7, "unit": "µM"}, {"measurement": "basal pERK1/2 phosphorylation level", "setting": "[1]; [2]", "result": "22.0 ± 2.5", "unit": "%"}, {"measurement": "basal pp38 phosphorylation level", "setting": "[1]; [2]", "result": "55.0 ± 5.8", "unit": "%"}, {"measurement": "pERK1/2 level after TCR stimulation", "setting": "[1]; [3]", "result": "134.3 ± 4.9", "unit": "%"}, {"measurement": "pp38 level after TCR stimulation", "setting": "[1]; [3]", "result": "125.5 ± 4.0", "unit": "%"}, {"measurement": "time course of pERK1/2 levels after stimulation", "setting": "[1]; [4]", "result": "remained constant up to 1 h after stimulation"}, {"measurement": "time course of pp38 levels after stimulation", "setting": "[1]; [4]", "result": "remained unchanged"}, {"measurement": "pERK1/2 levels", "setting": "[1]; [5]", "result": "augmented"}, {"measurement": "pMEK levels (activation of MEK)", "setting": "[1]; [5]", "result": "unchanged"}, {"measurement": "pp38 levels", "setting": "[1]; [5]", "result": "augmented"}, {"measurement": "pMEK levels in dose-response", "setting": "[1]; concentrations as high as 40 μM", "result": "not affected"}, {"measurement": "IC50", "setting": "MKP-3", "result": 5.2, "unit": "µM"}, {"measurement": "IC50", "setting": "CD45", "result": 3.1, "unit": "µM"}]}]}
